The ΔTm is the change in melting temperature against a reference sample.

Common to all, as to format: nucleic-acid assay
Assay [1] relates to Quadruplex DNA. As to the kind of experiment: Binding affinity to 6-FAM labeled human telomeric F21T G-quadruplex DNA assessed as change in melting temperature at 1 uM in K+ rich buffer (10 mM KCl, 90 mM LiCl, 10 mM Li cacodylate) by FRET assay. In short, it runs like this:
(§1)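 FRET melting in duplicate. Dual-labelled oligo (6-FAM/TAMRA) at 0.2 μM with ligand at 1 μM, in 10 mM Li cacodylate pH 7.2. Buffer was 10 mM KCl + 90 mM LiCl for F21T and 1 mM KCl + 99 mM LiCl for FMycT. Sample annealed 90 °C 5 min, cooled to 4 °C overnight. Equilibrated 5 min at 25 °C, then ramped 0.5 °C/min to 95 °C. FAM read 492/516 nm, normalized; Tm taken at the fitted inflection point.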

Assay [2] concerns Quadruplex DNA. The experiment in a line: Binding affinity to 6-FAM labeled human proto-oncogene sequence FMycT G-quadruplex DNA assessed as change in melting temperature at 1 uM in presence of K+ buffer (1 mM KCl, 99 mM LiCl, 10 mM Li cacodylate) by FRET assay. The method, boiled down: as §1
In a further assay the test system is dsDNA. As to the kind of experiment: Binding affinity to duplex 26 DNA (unknown origin) assessed as change in melting temperature at 1 uM by FRET.

The structures appear in SMILES notation. Several values for one entry are separate records, joined by “and”; a condition that tells them apart may be missing. Identical values can stand only once. Activity calls are given as the source filed them. The rule behind the calls is not given here.

In the case of `c1cc(-c2cnco2)nc(-c2ncc(-c3cc(OCCN4CCCCC4)cc(-c4cnc(-c5cccc(-c6cnco6)n5)o4)n3)o2)c1`, the ΔTm in the assay on Quadruplex DNA [1] was in the range of 5 to 7 °C; in the assay with Quadruplex DNA [2], 2.5 to 4.3 °C. Moreover, the result in the assay with dsDNA was inactive.

As to `c1cc(-c2cnc(-c3cccc(-c4cnco4)n3)o2)nc(-c2cnc(-c3cccc(-c4cnco4)n3)o2)c1`, the results for the shift in melting temperature (ΔTm) in the assay with Quadruplex DNA [1] and in the assay with Quadruplex DNA [2] were 5 to 7 °C and 2.5 to 4.3 °C, respectively. For the same compound, in the assay with dsDNA, the outcome was inactive.

Consider `CN(C)CCOc1cc(-c2cnc(-c3cccc(-c4cnco4)n3)o2)nc(-c2cnc(-c3cccc(-c4cnco4)n3)o2)c1`, for which the ΔTm was in the range of 5 to 7 °C in the assay with Quadruplex DNA [1] and 2.5 to 4.3 °C with Quadruplex DNA [2]. Also, the outcome in the assay on dsDNA was inactive.

On to `CN(C)CCOc1cc(-c2ncc(-c3ccccn3)o2)nc(-c2ncc(-c3ccccn3)o2)c1`, for which the thermal shift (ΔTm) was 11.6 °C and 11 °C with Quadruplex DNA [1]; 1.8 to 2.9 °C in the assay on Quadruplex DNA [2]. For the same compound, the outcome in the assay on dsDNA was inactive.

As for `c1ccc(-c2cnc(-c3cccc(-c4ncc(-c5ccccn5)o4)n3)o2)nc1`, the ΔTm was 5.3 °C with Quadruplex DNA [1] and 1.8 to 2.9 °C with Quadruplex DNA [2]. Moreover, in the assay with dsDNA, the result was inactive.

With `c1ccc(-c2ncc(-c3cccc(-c4cnc(-c5ccccn5)o4)n3)o2)nc1`, the outcome with dsDNA was inactive.
